# Experimental data as given in ChEMBL document CHEMBL1124104, “(Acyloxy)benzophenones and (acyloxy)-4-pyrones. A new class of inhibitors of human neutrophil elastase” (J Med Chem, 1988).
# Key:
# [1] = biological target: T1, Neutrophil elastase (Homo sapiens, UniProt P08246); assay: Inhibitory activity against human leukocyte elastase at 10e-7 M
# T1 sequence (P08246 whole entry): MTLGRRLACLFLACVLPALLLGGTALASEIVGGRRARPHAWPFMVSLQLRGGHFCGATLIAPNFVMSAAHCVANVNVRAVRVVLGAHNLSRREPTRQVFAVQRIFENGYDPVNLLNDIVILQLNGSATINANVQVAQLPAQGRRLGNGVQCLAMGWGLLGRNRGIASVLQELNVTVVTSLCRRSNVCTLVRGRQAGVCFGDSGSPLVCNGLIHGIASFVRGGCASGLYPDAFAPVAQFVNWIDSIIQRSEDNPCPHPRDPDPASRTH
# [2] = Inhibitory activity against Hog pancreatic elastase; IA = Inactive at 10e-6; parameters: species or system Sus scrofa
# [3] = biological target: T1, Neutrophil elastase; assay: Binding affinity towards human leukocyte elastase at 10e-8 M
# In short: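 HLE activity followed as rise in absorbance at 410 nm from nitroanilide release; substrate (methoxysuccinyl)Ala-Ala-Pro-Val nitroanilide at 10⁻⁴ M. Run in 0.2 M Tris, pH 8.0, 30 °C. Inhibitors and substrate dissolved in DMSO, which made up 10% of the final medium. Enzyme titrated to give 0.12 OD unit/min per 10 mm path.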
# [4] = Inhibitory activity against pancreatic elastase; IA = Inactive at 10e-6
# [5] = biological target: T2, Neutrophil elastase (Homo sapiens) (UniProt P08246); conditions: 2 uM
# T2 sequence (whole entry): T1 sequence (P08246 whole entry)
# [6] = biological target: T2, Neutrophil elastase (Homo sapiens); conditions: 2 uM; remark: listed apart in the source
# [7] = biological target: T2, Neutrophil elastase (Homo sapiens); conditions: 2 uM; remark: listed apart in the source
# [8] = biological target: T2, Neutrophil elastase (Homo sapiens); conditions: 3 uM
# [9] = biological target: T2, Neutrophil elastase (Homo sapiens); conditions: 3 uM; remark: listed apart in the source
# [10] = biological target: T2, Neutrophil elastase (Homo sapiens); conditions: 3 uM; remark: listed apart in the source
# [11] = biological target: T2, Neutrophil elastase (Homo sapiens); conditions: 1 uM
# [12] = biological target: T2, Neutrophil elastase (Homo sapiens); conditions: 1 uM; remark: listed apart in the source
# [13] = biological target: T2, Neutrophil elastase (Homo sapiens); conditions: 1 uM; remark: listed apart in the source
# [14] = Inhibitory activity against Hog pancreatic elastase; IA = Inactive at 1e-5M; parameters: species or system Sus scrofa
# [15] = Inhibitory activity against pancreatic elastase; IA = Inactive at 1e-5M
IC50 [1] [nM],IC50 [2],Ki [3] [nM],IC50 [4],inhibition [5] [%],inhibition [6] [%],inhibition [7] [%],inhibition [8] [%],inhibition [9] [%],inhibition [10] [%],inhibition [11] [%],inhibition [12] [%],inhibition [13] [%],IC50 [14],IC50 [15],Compound
120,Not Active,71,Not Active,62,42,46,77,77,67,34,28,15,,,CC(C)(C)C(=O)Oc1ccc(C(=O)c2ccc(OC(=O)C(C)(C)C)cc2)cc1
,,,,,,,,,,,,,Not Active,Not Active,CC(C)(C)C(=O)Oc1ccc(C(=O)c2ccccc2)cc1
